Screening data (PubChem)
CHOP UPR activ – apoptotic UPR (CHOP) activation | CHO-CHOP luciferase reporter, luminescence; percent of tunicamycin response over DMSO baseline | activation, % at 10 µM | actives 0.34% (n = 330,000) | AID 449763;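 active = at 10 µM dose, activation of 40% or more, normalized to positive control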
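Evaluation: % reporter activation, DMSO baseline versus tunicamycin full activation; System: CHO-CHOP luciferase reporter cell line; Input: 500 cells/well; Incubation: 6 h compound treatment, 37 °C; Measured by: Steady-Glo luciferase luminescence; Dosing: one dose, 10 µM in 0.5% DMSO; Buffer or medium: F12 medium, 10% FBS; Benchmarks: positive tunicamycin 10 µg/mL, negative DMSO alone.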
iPSC survival up – increases survival of single human iPS cells | survival enhancement, % at 20 µM | actives 0.044% (n = 360,000) | hiPSC single-cell survival, ATPlite luminescence; 100% = ROCK inhibitor wells, 0% = DMSO | AID 602274; in the data active = survival enhancement above about 18%;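 note: cells exposed to compounds for 16 hours before the ATP read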
XBP1 UPR activ – activators of adaptive arm of unfolded protein response (XBP1); CHO-XBP1 luciferase reporter, IRE1-XBP1 UPR activation, luminescence; percent of tunicamycin response, DMSO as zero; activation, % at 20 µM; actives 0.33% (n = 330,000); AID 463104;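 active = versus positive control, 20 µM dose yields 30% or more activation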
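Material: CHO-XBP1 cells stably carrying IRE1-XBP1-driven luciferase reporter / Amount: 1000 cells per well / Compound: 20 µM, 1% DMSO / Times: 6 h treatment, 37 °C / Detection: luciferase luminescence / Measure: % activation of reporter signal versus tunicamycin and DMSO controls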
H9c2 protect – modulators protecting cardiomyocytes from myocardial damage; protection from H2O2 cell death, % at 20 µM; actives 0.63% (n = 360,000); H9c2 cardiomyocytes, H2O2 injury protection, ATPLite, 2 h;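 active = compounds giving at least 50% protection of heart cells from peroxide-induced death in the single-dose screen, raw or plate-pattern-corrected value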
CHOP inh – CHOP inhibition in unfolded protein response; CHO-K1 CHOP-promoter luciferase, tunicamycin-induced, 15-18 h; actives 3.8% (n = 220,000); inhibition, % at 10 µM; AID 2732;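 active = compounds that reduced the stress-induced luciferase reporter signal by more than about 70% of percent inhibition, limit read from the data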
Hits are given with their value; n = inactive; x = no result shown. This excerpt belongs to a sample that is enriched for hits.

SMILES	CHOP UPR activ	iPSC survival up	XBP1 UPR activ	H9c2 protect	CHOP inh
COc1ccc(Nc2nc(Nc3ccc(OC)cc3)nc(-n3[nH]c(=O)c(C)c3C)n2)cc1	n	n	n	92	n
Nc1cc(Br)cc2c1[nH]c(=O)c1ccccc12	x	n	x	n	x
CC(C)CC(=O)NC(c1ccccc1)c1c(O)ccc2ccccc12 (stereo not given)	n	n	n	n	x
O=C(CNC(=O)C1COc2ccccc2O1)N/N=C\c1cccc(O)c1 (stereo not given)	n	n	n	n	n
Cc1ccc2[nH]c(=O)c(CN(CCCN3CCOCC3)C(=O)Nc3ccc(Cl)cc3)cc2c1	n	n	n	50	n
CN(Cc1cnc2nc(N)nc(N)c2n1)c1ccc(C(=O)NC(CCC(=O)O)C(=O)O)c2ccccc12 (stereo not given)	x	n	x	n	x
O=C(N/N=C/c1cc(Cl)cc(Cl)c1O)c1ccncc1	n	n	n	50.5	75.5
CCOc1ccc(C2c3c(oc4ccccc4c3=O)C(=O)N2c2ccc(C)cn2)cc1OC (stereo not given)	n	n	n	n	n
O=C(COc1ccc(Cl)cc1)Nc1ccc(N2CCN(C(=O)c3ccco3)CC2)cc1	n	n	n	n	73.6
CC(C)Sc1n[nH]c2nc3c(c(=O)n12)C1(CCCC1)Cc1ccccc1-3	x	x	x	x	n
COc1ccc2cc3cc(C(=O)Nc4cc(OC)c(OC)c(OC)c4)oc3nc2c1	n	n	n	57.7	n
CCCCCCCCOC(=O)c1ccc(N)cc1	n	n	n	n	76
C=CCn1cnc2scc(-c3ccc(C)cc3)c2c1=O	n	n	n	n	75.2
COc1ccc2cc3c(N)nn(C(=O)Cc4ccccc4OC)c3nc2c1	n	n	n	n	81
CC(C)c1nc(SCC(=O)Nc2cccc(C(F)(F)F)c2)c2c(=O)n(C)c(=O)n(C)c2n1	n	n	n	n	70
O=C1NC[C@H](c2ccccc2)OC(=O)[C@@H](Cc2ccc(F)cc2)CC/C=C/C[C@@H]1CC(=O)N(CCO)Cc1ccccc1	n	n	n	n	x
O=C(Cc1ccccc1F)Nc1nc(-c2ccc(F)c(F)c2)cs1	n	n	n	n	x
CCCC1CCC(c2ccc(/C(N)=N/O)cc2)CC1 (stereo not given)	n	n	n	n	81.1
c1ccc2c(c1)OCC(c1nnc3sc(-c4ccc5c(c4)OCO5)nn13)O2 (stereo not given)	n	n	n	n	86
Fc1ccc(OCc2nc(-c3ccncc3)n[nH]2)cc1	n	n	n	n	n
Cc1ccc(-c2noc(Cn3nc(C(=O)O)c4ccccc4c3=O)n2)cc1	n	n	n	n	x
CCCCCCCn1c(=O)c(C(=O)OC)c(N)c2ccccc21	n	n	n	n	73
COc1ccccc1C=NN=C(NN=Cc1ccccc1OC)NN=Cc1ccccc1OC	x	n	x	n	x
NC(=O)CC(NC(=O)Cc1ccc(Br)cc1)c1ccc(N2CCN(c3ccccn3)CC2)c([N+](=O)[O-])c1 (stereo not given)	n	n	n	n	x
Nc1cc(-c2ccc(Cl)cc2)nn1-c1ccccc1	n	n	n	n	n
SMILES	CHOP UPR activ	iPSC survival up	XBP1 UPR activ	H9c2 protect	CHOP inh
CC1CCCC(NC(=O)COC(=O)c2ccccc2NC(=O)c2ccco2)C1C (stereo not given)	n	n	n	n	92.5
COc1ccc2nc(NC(=O)C3CCCN(S(=O)(=O)c4c(C)noc4C)C3)sc2c1 (stereo not given)	n	n	n	n	75.5
Fc1ccc(-c2nn3c(C4COc5ccccc5O4)nnc3s2)cc1 (stereo not given)	n	n	n	n	n
Cc1ccc(-n2c(N)c(C(=O)Nc3c(C)n(C)n(-c4ccccc4)c3=O)c3nc4ccccc4nc32)cc1C	n	x	n	x	91
COc1ccc(N2CC(O)=C(c3nc(-c4ccc(Cl)cc4)cs3)C2=N)cc1	n	n	85.2	n	n
Cc1cc(C)cc(Cn2cc(CN3CC(N4CCSCC4)CS3(=O)=O)nn2)c1 (stereo not given)	x	n	x	x	x
CC1CCCCC1NC(=O)c1c(O)nc2ccccn2c1=O (stereo not given)	n	n	n	n	x
Cc1ccc(NC2=C(Cl)C(=O)OC2OC(=O)c2ccccc2)c(C)c1 (stereo not given)	n	n	n	n	74
COc1ccc(Oc2nc(-c3cccnc3)nc3ccccc23)cc1	n	n	n	n	n
COc1ccccc1NS(=O)(=O)c1cc(NC(=O)Cc2n[nH]c(=O)c3ccccc23)ccc1Cl	n	n	n	70	x
c1ccc2c(c1)ncn2CCCOc1ccc2c(c1)CCC2	n	n	n	n	n
COc1cc2c(cc1OC)CN(c1nc(CN3CCCC3)nc3sc(C)c(C)c13)CC2	n	n	n	n	78.4
Cc1ccc(C(C)C)cc1OCC(=O)N1CCN(C(=O)c2ccco2)CC1	n	n	n	n	x
Cc1ccc2cc3c(NC(=O)c4cccnc4)nn(C)c3nc2c1	n	n	n	58.9	n
Cn1cnnc1SCC(=O)c1ccc2c(c1)OCO2	n	22	n	n	n
Cc1ccn2c(Nc3ccc4c(c3)OCO4)c(-c3ccccn3)nc2c1	n	n	n	n	78
Cc1cc2ccccc2c(=O)[nH]1	n	n	n	57	n
COc1ccc(-c2coc3c(C(=O)NCC(C)C)cccc23)c(C)c1	x	n	x	n	x
COc1ccc(-c2nc(-c3ccc(O)cc3O)cs2)cc1OC	x	n	x	n	85.1
O=c1[nH]c2ccc(Br)cc2c(-c2ccccc2)c1N1CCOCC1	n	n	n	n	77.3
CC(O)CNc1nc2c(c(=O)n(Cc3ccc(Cl)cc3)c(=O)n2C)n1C (stereo not given)	n	n	n	n	x
CCn1ncc(Br)c1C(=O)Nc1nccs1	n	n	n	n	76.9
Cc1ccc2nc(/N=C(\N)NC(=O)N3c4ccccc4Sc4ccccc43)nc(C)c2c1	n	n	n	n	n
CN1CCN(c2ccccc2NC(=O)c2ccc(OCc3ccccc3)cc2)CC1	n	n	n	n	n
CCCCN1C(=O)C(CC(=O)NCCN2CCOCC2)CC(C(=O)N(CC)CC)=C1C (stereo not given)	x	n	x	n	x
Cc1ccc(N=C(NOCc2ccc(Cl)cc2Cl)c2nonc2N)c(C)c1	n	n	n	n	n
Cn1cccc1C(=O)NC(=O)COC(=O)CC12CC3CC(CC(C3)C1)C2	n	n	n	n	80
COc1ccccc1-c1nnc(SCC(=O)NCc2c(C)c(Cl)cc(C(C)C)c2O)o1	n	n	n	n	75
CCOC(=O)c1cc(OC(=O)c2ccccc2OC)n(-c2ccccc2)n1	n	n	n	n	80.5
O=c1[nH]n(Cc2ccccc2)c(=O)c2ccccc12	n	n	n	56.5	n
